Conditions in all cases: Homo sapiens
Assay [1] relates to MT4. Put plainly: Anti-HIV-1 activity evaluated in vitro on MT-4 cells. Type of assay: functional, cell-based. A digest of the protocol: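 MT4 cells (RPMI, 10% fetal calf serum) infected with HIV-1 IIIB at a dose killing 90% of cells by day 5. Compounds in DPBS added after viral adsorption. Protection from the viral cytopathic effect read by MTT viability assay. IC50 derived from curves of protection percentage against drug concentration.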

Assay [2] has as its system CEM-SS. Put plainly: Anti-HIV-1 activity evaluated in vitro on CEM-SS cells. Type of assay: functional, cell-based. A digest of the protocol:
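CEM-SS cells (RPMI, 10% fetal calf serum) infected with HIV-1 LAI grown in CEM-SS cells. Galactolipids in DPBS (or as phospholipid/cholesterol liposomes) added after viral adsorption. After 5 days, reverse transcriptase activity in supernatant measured, and inhibition calculated against untreated infected cells. IC50 taken from median-effect plot of dose-effect data. Triplicate per concentration, experiment repeated twice.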

In assay [3] the test system is MT4. Put plainly: Cytotoxicity was evaluated in vitro on MT-4 cells. The format is functional. A digest of the protocol: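 Uninfected MT4 cells incubated 5 days at 37 °C with various concentrations of galactolipid in DPBS. Proliferation and viability read by colorimetric MTT assay.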
In assay [4] the test system is CEM-SS. Kind of assay: Cytotoxicity was evaluated in vitro on CEM-SS cells. The format is functional.

In general, IC50 refers to the midpoint of a concentration-inhibition curve. Usually CC50 stands for the concentration at which the toxic effect on the cells reaches its halfway point. Lower therefore signals greater toxicity to the cells. As for `CCCCCCCCCCCCCC(=O)NC(CO[C@@H]1O[C@H](CO)[C@H](O)[C@H](O)[C@H]1O)C(=O)NCCO` (stereo not given in full), the 50% inhibitory concentration (IC50) in the assay with MT4 [1] and in the assay with CEM-SS [2] was over 100 µM each time. Further, the CC50 in the assay on MT4 [3] and in the assay with CEM-SS [4] was over 100 µM throughout.

As to `O=C(O)CCCCCCCCCCC(=O)N(CCCCCCCC(F)(F)C(F)(F)C(F)(F)C(F)(F)C(F)(F)C(F)(F)C(F)(F)C(F)(F)F)CCO[C@@H]1O[C@H](CO)[C@H](O)[C@H](O)[C@H]1O`, the concentration for half-maximal inhibition (IC50) in the assay on MT4 [1] and with CEM-SS [2] was over 18 µM throughout. Moreover, the CC50 with MT4 [3] and in the assay on CEM-SS [4] was over 18 µM each time.

`CCCCCCCCCCCCCCNC(=O)C(CO[C@@H]1O[C@H](CO)[C@H](O)[C@H](O)[C@H]1O)NP(=O)(O)OC` (stereo not given in full): the IC50 with MT4 [1] and in the assay with CEM-SS [2] was over 100 µM throughout. Moreover, the 50% cytotoxic concentration (CC50) in the assay on MT4 [3] and in the assay with CEM-SS [4] was over 100 µM each time.

As to `CCCCCCCCCCCCCCNC(=O)C(CO[C@@H]1O[C@H](CO)[C@H](O)[C@H](O)[C@H]1O)NC(=O)CCC(=O)NCCS(=O)(=O)O` (stereo not given in full), the IC50 in the assay on MT4 [1] is over 100 µM; in the assay on CEM-SS [2] it was 50 µM. The CC50 in the assay with MT4 [3] and with CEM-SS [4] was over 100 µM in each case.

For the molecule `CCCCCCCCCCCCCCNC(=O)C(N)CO[C@@H]1O[C@H](CO)[C@H](O)[C@H](O)[C@H]1O` (stereo not given in full), it took 60 µM to reach half-maximal inhibition in the assay with CEM-SS [2] (IC50).

For `CCCCCCCCCCCCCC(=O)NC(CO[C@@H]1O[C@H](CO)[C@H](O)[C@H](O)[C@H]1O)C(=O)NCCOS(=O)(=O)O` (stereo not given in full), the IC50 in the assay on MT4 [1] was determined as 20 µM; in the assay with CEM-SS [2], 10 µM. Further, the CC50 in the assay with MT4 [3] and in the assay with CEM-SS [4] was over 100 µM in each case.

With `O=C(O)CCCCCCCCCCCNC(=O)C(CO[C@@H]1O[C@H](CO)[C@H](O)[C@H](O)[C@H]1O)NC(=O)CCC(=O)O` (stereo not given in full), the half-maximal inhibitory concentration (IC50) with MT4 [1] and in the assay with CEM-SS [2] was over 100 µM in each case. Moreover, the CC50 in the assay with MT4 [3] and in the assay with CEM-SS [4] was over 100 µM in each case.

In the case of `CCCCCCCCCCCCCCNC(=O)C(CO[C@@H]1O[C@H](CO)[C@H](O)[C@H](O)[C@H]1O)NC(=O)CCC(=O)O` (stereo not given in full), the 50% inhibitory concentration (IC50) with MT4 [1] and with CEM-SS [2] was over 100 µM throughout. The half-maximal cytotoxic concentration (CC50) in the assay on MT4 [3] and in the assay with CEM-SS [4] was over 100 µM in each case.

As to `CCCCCCCCCCCCCCNC(=O)C(CO[C@@H]1O[C@H](CO)[C@H](O)[C@H](O)[C@H]1O)NC(=O)CCCCCCCCCCC(=O)O` (stereo not given in full), the IC50 with MT4 [1] and in the assay with CEM-SS [2] was over 100 µM throughout. Further, the CC50 in the assay on MT4 [3] and in the assay with CEM-SS [4] was over 100 µM each time.

As for `CCCCCCCCCCCCCC(=O)NC(CO[C@@H]1O[C@H](CO)[C@H](O)[C@H](O)[C@H]1O)C(=O)O` (stereo not given in full), the values for the IC50 in the assay with MT4 [1] and with CEM-SS [2] were over 100 µM and 20 µM, respectively. In addition, the cytotoxic concentration (CC50) in the assay with MT4 [3] and with CEM-SS [4] was over 100 µM throughout.

As for `NC(CO[C@@H]1O[C@H](CO)[C@H](O)[C@H](O)[C@H]1O)C(=O)NCCCCCCCCCCCC(=O)O` (stereo not given in full), the half-inhibitory concentration (IC50) in the assay with MT4 [1] and in the assay on CEM-SS [2] was over 100 µM each time. The CC50 in the assay with MT4 [3] and in the assay on CEM-SS [4] was over 100 µM each time.

As to `NC(CO[C@@H]1O[C@H](CO)[C@H](O)[C@H](O)[C@H]1O)C(=O)NCCCCCCCCCCCC(F)(F)C(F)(F)C(F)(F)C(F)(F)C(F)(F)C(F)(F)F` (stereo not given in full), the IC50 with CEM-SS [2] worked out at 40 µM.

Consider `CCCCCCCCCCCCCC(=O)NCC(NC(=O)CCCCCCCCCCCCC)C(=O)NCCN(CCNC(=O)C(O)C(O)C(O[C@@H]1O[C@H](CO)[C@H](O)[C@H](O)C1O)C(O)CO)CCNC(=O)C(O)C(O)C(O[C@@H]1O[C@H](CO)[C@H](O)[C@H](O)[C@H]1O)C(O)CO` (stereo not given in full), for which the IC50 in the assay on MT4 [1] was determined as 33 µM; with CEM-SS [2], 32 µM. Moreover, the CC50 was determined as 38 µM with MT4 [3] and 44 µM in the assay with CEM-SS [4].

On to `CCCCCCCCCCCCCC(=O)NCC(NC(=O)CCCCCCCCCCCCC)C(=O)NCCNC(=O)C(O)C(O)C(O[C@@H]1O[C@H](CO)[C@H](O)[C@H](O)[C@H]1O)C(O)CO` (stereo not given in full), for which the half-inhibitory concentration (IC50) in the assay with MT4 [1] and in the assay on CEM-SS [2] was over 100 µM in each case. In addition, the CC50 in the assay with MT4 [3] and with CEM-SS [4] was over 100 µM each time.

These data come from ChEMBL document CHEMBL1134517, “Amphiphilic anionic analogues of galactosylceramide: synthesis, anti-HIV-1 activity, and gp120 binding” (J Med Chem, 2001).
